Reference: ChEMBL document CHEMBL1921722, “In vitro and in vivo evaluation of select kahalalide F analogs with antitumor and antifungal activities” (Bioorg Med Chem, 2011)
Converted amounts (≈) assume the structure as drawn. The source made the active and inactive calls.

Columns and labels:
SK-MEL-2 [1] = assay: Cytotoxicity against human SK-MEL-2 cells by sulforhodamine B assay; assay type: functional
Procedure, shortened: (§1)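 NCI Developmental Therapeutics Program 60-cell-line human tumor panel screen, run at NCI. A single-concentration pre-screen was followed by a five-concentration dose-response in 10-fold steps. GI50 is the concentration that reduces growth of treated cells to half that of untreated control cells. TGI is the concentration that completely halts growth.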

OVCAR-3 [2] = assay: Cytotoxicity against human OVCAR3 cells by sulforhodamine B assay; assay type: functional; procedure, shortened: as §1
SK-OV-3 = assay: Cytotoxicity against human SKOV3 cells by sulforhodamine B assay; assay type: functional; procedure, shortened: as §1
UACC-257 = assay: Cytotoxicity against human UACC257 cells assessed as cell growth at 8 nM by sulforhodamine B assay relative to control; assay type: functional; conditions: read-out: Activity
SK-MEL-28 [3] = assay: Cytotoxicity against human SK-MEL-28 cells assessed as cell growth at 8 nM by sulforhodamine B assay relative to control; assay type: functional; conditions: read-out: Activity
SNB-19 = assay: Cytotoxicity against human SNB19 cells assessed as cell growth at 8 nM by sulforhodamine B assay relative to control; assay type: functional; conditions: read-out: Activity
Cryptococcus neoformans = assay: Antimicrobial activity against Cryptococcus neoformans ATCC 90113 by CLSI method; assay type: functional, organism-based
Mus musculus [4] = assay: Acute toxicity in athymic nude mouse assessed as mortality at 400 mg/kg, […] after 19 days; assay type: organism-based; design: dose 400 mg/kg, route intraperitoneal; conditions: in vivo, ip, 456 h
Mus musculus [5] = assay: Acute toxicity in athymic nude mouse assessed as mortality at 200 mg/kg, […] after 19 days; assay type: organism-based; design: dose 200 mg/kg, route intraperitoneal; conditions: in vivo, ip, 456 h
SR [6] = assay: Cytotoxicity against human SR cells assessed as cell growth at 8 nM by sulforhodamine B assay relative to control; assay type: functional; conditions: read-out: Activity
OVCAR-3 [7] = assay: Cytotoxicity against human OVCAR3 cells assessed as cell growth at 8 nM by sulforhodamine B assay relative to control; assay type: functional; conditions: read-out: Activity
T47D = assay: Cytotoxicity against human T47D cells assessed as cell growth at 8 nM by sulforhodamine B assay relative to control; assay type: functional; conditions: read-out: Activity
SF-539 = assay: Cytotoxicity against human SF539 cells assessed as cell growth at 80 nM by sulforhodamine B assay relative to control; assay type: functional; conditions: read-out: Activity
SK-MEL-28 [8] = assay: Cytotoxicity against human SK-MEL-28 cells assessed as cell growth at 80 nM by sulforhodamine B assay relative to control; assay type: functional; conditions: read-out: Activity
IGROV-1 = assay: Cytotoxicity against human IGROV1 cells assessed as cell growth at 80 nM by sulforhodamine B assay relative to control; assay type: functional; conditions: read-out: Activity
DU-145 [9] = assay: Cytotoxicity against human DU145 cells assessed as cell growth at 80 nM by sulforhodamine B assay relative to control; assay type: functional; conditions: read-out: Activity
EKVX [10] = assay: Cytotoxicity against human EKVX cells assessed as cell growth at 800 nM by sulforhodamine B assay relative to control; assay type: functional; conditions: read-out: Activity
NCI-H522 [11] = assay: Cytotoxicity against human NCI-H522 cells assessed as cell growth at 800 nM by sulforhodamine B assay relative to control; assay type: functional; conditions: read-out: Activity
SK-MEL-2 [12] = assay: Cytotoxicity against human SK-MEL-2 cells assessed as cell growth at 800 nM by sulforhodamine B assay relative to control; assay type: functional; conditions: read-out: Activity
NCI/ADR-RES = assay: Cytotoxicity against human NCI/ADR-RES cells assessed as cell growth at 800 nM by sulforhodamine B assay relative to control; assay type: functional; conditions: read-out: Activity
SR [13] = assay: Cytotoxicity against human SR cells assessed as cell growth at 8 uM by sulforhodamine B assay relative to control; assay type: functional; conditions: read-out: Activity
SF-268 = assay: Cytotoxicity against human SF268 cells assessed as cell growth at 8 uM by sulforhodamine B assay relative to control; assay type: functional; conditions: read-out: Activity
Malme-3M = assay: Cytotoxicity against human MALME-3M cells assessed as cell growth at 8 uM by sulforhodamine B assay relative to control; assay type: functional; conditions: read-out: Activity
SK-MEL-28 [14] = assay: Cytotoxicity against human SK-MEL-28 cells assessed as cell growth at 8 uM by sulforhodamine B assay relative to control; assay type: functional; conditions: read-out: Activity
OVCAR-8 = assay: Cytotoxicity against human OVCAR8 cells assessed as cell growth at 8 uM by sulforhodamine B assay relative to control; assay type: functional; conditions: read-out: Activity
786-0 = assay: Cytotoxicity against human 786-0 cells assessed as cell growth at 8 uM by sulforhodamine B assay relative to control; assay type: functional; conditions: read-out: Activity
Procedure, shortened: (§2)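 Run at NCI in the DTP 60-cell-line human tumor panel by standard procedure. Compounds were first screened at a single concentration, then tested at five tenfold-spaced concentrations. GI50 is the concentration reducing treated-cell growth to half that of untreated controls; TGI is the concentration completely halting growth.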

SN12C [15] = assay: Cytotoxicity against human SN12C cells assessed as cell growth at 8 uM by sulforhodamine B assay relative to control; assay type: functional; conditions: read-out: Activity
DU-145 [16] = assay: Cytotoxicity against human DU145 cells assessed as cell growth at 8 uM by sulforhodamine B assay relative to control; assay type: functional; conditions: read-out: Activity; procedure, shortened: as §2
MCF7 = assay: Cytotoxicity against human MCF7 cells assessed as cell growth at 8 uM by sulforhodamine B assay relative to control; assay type: functional; conditions: read-out: Activity
EKVX [17] = assay: Cytotoxicity against human EKVX cells assessed as cell growth at 80 uM by sulforhodamine B assay relative to control; assay type: functional; conditions: read-out: Activity
NCI-H522 [18] = assay: Cytotoxicity against human NCI-H522 cells assessed as cell growth at 80 uM by sulforhodamine B assay relative to control; assay type: functional; conditions: read-out: Activity
HCT-15 = assay: Cytotoxicity against human HCT15 cells assessed as cell growth at 80 uM by sulforhodamine B assay relative to control; assay type: functional; conditions: read-out: Activity
SK-MEL-5 = assay: Cytotoxicity against human SK-MEL-5 cells assessed as cell growth at 80 uM by sulforhodamine B assay relative to control; assay type: functional; conditions: read-out: Activity
RXF 393 = assay: Cytotoxicity against human RXF393 cells assessed as cell growth at 80 uM by sulforhodamine B assay relative to control; assay type: functional; conditions: read-out: Activity
SN12C [19] = assay: Cytotoxicity against human SN12C cells assessed as cell growth at 80 uM by sulforhodamine B assay relative to control; assay type: functional; conditions: read-out: Activity
LOX IMVI = assay: Antitumor activity against human LOXIMVI cells xenografted in mouse assessed as tumor cell killing at 4.7 mg/kg, ip qd for 4 days by MTT assay; assay type: functional, organism-based; design: dose 4.7 mg/kg
Procedure, shortened: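 Hollow-fiber assay in mice. Tumor lines were grown in RPMI-1640 with 10% FBS and 2 mM glutamine. Cells at 2 × 10^6 cells/ml were loaded into 1 mm PVDF fibers (500,000 Da cutoff), heat-sealed at 2 cm and held 24–48 h at 37 °C, 5% CO2 before implantation. Compound was given IP. Fibers were collected the day after the fourth treatment for MTT (OD 540 nm, group means). A ≥50% cut in percent net growth versus vehicle counted as positive.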

RPMI-8226 = assay: Cytotoxicity against human RPMI8226 cells by sulforhodamine B assay; assay type: functional; procedure, shortened: as §1
NCI-H23 = assay: Cytotoxicity against human NCI-H23 cells by sulforhodamine B assay; assay type: functional; procedure, shortened: as §1

C/C=C1\NC(=O)[C@H](Cc2ccccc2)NC(=O)[C@@H](C(C)C)NC(=O)[C@@H]([C@@H](C)CC)NC(=O)[C@H](NC(=O)[C@H](NC(=O)[C@H](CCCNCc2ccc(F)c(C)c2)NC(=O)[C@H]2CCCN2C(=O)[C@H](NC(=O)[C@@H](NC(=O)[C@@H](NC(=O)[C@H](NC(=O)CCCC(C)C)C(C)C)[C@@H](C)O)C(C)C)C(C)C)[C@@H](C)CC)[C@@H](C)OC(=O)[C@H](C(C)C)NC1=O
GI50 (SK-MEL-2 [1]): 1410 nM
TGI (SK-MEL-2 [1]; read-out: pTGI (converted)): 2690 nM
GI50 (OVCAR-3 [2]): 437 nM
LC50 (OVCAR-3 [2]): 3470 nM
TGI (OVCAR-3 [2]; read-out: pTGI (converted)): 1480 nM
LC50 (SK-OV-3): 891 nM
GI50 (SK-OV-3; read-out: GI50): 173 nM
TGI (SK-OV-3; read-out: TGI): 370 nM
GI50 (SK-OV-3; read-out: pGI50 (converted)): 174 nM
TGI (SK-OV-3; read-out: pTGI (converted)): 372 nM
growth at 0.008 µM (UACC-257): 102%
growth at 0.008 µM (SK-MEL-28 [3]): 97%
growth at 0.008 µM (SNB-19): 99%
IC50 (Cryptococcus neoformans): 950 nM
MFC (Cryptococcus neoformans): 10 µM (≈ 16 µg/mL)
MIC (Cryptococcus neoformans): 5 µM (≈ 8 µg/mL)
Activity (Mus musculus [4]): Toxic
Activity (Mus musculus [5]): Non-toxic
growth at 0.008 µM (SR [6]): 90%
growth at 0.008 µM (OVCAR-3 [7]): 105%
growth at 0.008 µM (T47D): 104%
growth at 0.08 µM (SF-539): 104%
growth at 0.08 µM (SK-MEL-28 [8]): 105%
growth at 0.08 µM (IGROV-1): 107%
growth at 0.08 µM (DU-145 [9]): 87%
growth at 0.8 µM (EKVX [10]): 50%
growth at 0.8 µM (NCI-H522 [11]): 105%
growth at 0.8 µM (SK-MEL-2 [12]): 100%
growth at 0.8 µM (NCI/ADR-RES): 91%
growth at 8 µM (SR [13]): -50%
growth at 8 µM (SF-268): -63%
growth at 8 µM (Malme-3M): -77%
growth at 8 µM (SK-MEL-28 [14]): -83%
growth at 8 µM (OVCAR-8): -14%
growth at 8 µM (786-0): -99%
growth at 8 µM (SN12C [15]): -81%
growth at 8 µM (DU-145 [16]): -100%
growth at 8 µM (MCF7): -53%
growth at 80 µM (EKVX [17]): -59%
growth at 80 µM (NCI-H522 [18]): -2%
growth at 80 µM (HCT-15): -78%
growth at 80 µM (SK-MEL-5): -100%
growth at 80 µM (RXF 393): -79%
growth at 80 µM (SN12C [19]): -96%
Activity (LOX IMVI): inactive
GI50 (RPMI-8226; read-out: GI50): 885 nM
TGI (RPMI-8226; read-out: TGI): 2260 nM
GI50 (RPMI-8226; read-out: pGI50 (converted)): 891 nM
TGI (RPMI-8226; read-out: pTGI (converted)): 2240 nM
GI50 (NCI-H23): 1410 nM
LC50 (NCI-H23): 5250 nM
TGI (NCI-H23; read-out: pTGI (converted)): 2750 nM
